ADAM17 inh = ADAM17 inhibition, QFRET primary screen; P78536; recombinant ADAM17, EDANS/DABCYL FRET peptide cleavage; inhibition, % at 6.95 µM; 370,000 compounds, 0.83% hits;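 active means inhibition above the mean of compounds lying between control limits plus 3 SD, set per campaign, cut at about 8.5% in these data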;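 further: 0% = DMSO-only wells as the low control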
SKN-1 block = inhibitors of C. elegans SKN-1; C. elegans VP596 Pgst-4::GFP/RFP ratio, acrylamide-induced, 24 h; inhibition, % at 21.8 µM; 360,000 compounds, 0.49% hits; AID 624304;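 active means interference check ratio from 0.5 to 1.5 plus GFP to RFP signal ratio inhibition reaching or exceeding a fixed threshold, cut at about 30% in these data, passing the limit was not always enough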
MPTP block = inhibitors of mitochondrial permeability transition pore; isolated mouse mitochondria, Ca2+ swelling absorbance, 30 min; inhibition, % at 10 µM; 360,000 compounds, 1.4% hits; AID 602449;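 active means inhibition of 50% or more, scaled per plate between neutral and stimulator controls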;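 further: 0% = DMSO wells given calcium and 100% = 1 mM EGTA wells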
MT1-MMP act inh = inhibitors of human MT1-MMP activation | P50281 | HT1080 RFP-PRO-GFP cells, GFP/RFP ratio fluorescence, overnight; percent of plate control window, DMSO zero | GFP/RFP ratio change, % at 20 µM | 360,000 compounds, 0.061% hits | AID 651647;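 active means GFP/RFP ratio change of at least 30% with cell ATP level not reduced by more than half and red fluorescence within 50% of control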
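Material: RFP-PRO-GFP reporter HT1080 cells. Dosing: single-point 20 µM compound, 1% DMSO. Controls: DMSO and RFP-L50D-GFP cell wells. Timing: cells overnight before dosing, compound overnight, 37 °C, 5% CO2. Measure: GFP/RFP fluorescence ratio.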
NR3A LBD binder = modulates the human NR3A ligand-binding domain; Tm shift relative to glycine control, % at 25 µM; 340,000 compounds, 2.5% hits; NR3A LBD differential scanning fluorimetry, Tm shift; 0% = protein alone, 100% = glycine-bound protein;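 active means melting temperature shift of at least 10% of the positive control shift, at one fixed dose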
ADAM10 inh = inhibits human ADAM10; AID 720582; inhibition, % at 7 µM; recombinant ADAM10, EDANS/DABCYL FRET peptide cleavage, 3 h; O14672; 370,000 compounds, 0.62% hits;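 active means inhibition above a per-campaign cutoff equal to the mean of compounds falling between control-based bounds plus 3 SD, cut at about 20% in these data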;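 further: 0% = DMSO wells while the 100% control is not disclosed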
Target sequence (O14672 214-748 limits assumed): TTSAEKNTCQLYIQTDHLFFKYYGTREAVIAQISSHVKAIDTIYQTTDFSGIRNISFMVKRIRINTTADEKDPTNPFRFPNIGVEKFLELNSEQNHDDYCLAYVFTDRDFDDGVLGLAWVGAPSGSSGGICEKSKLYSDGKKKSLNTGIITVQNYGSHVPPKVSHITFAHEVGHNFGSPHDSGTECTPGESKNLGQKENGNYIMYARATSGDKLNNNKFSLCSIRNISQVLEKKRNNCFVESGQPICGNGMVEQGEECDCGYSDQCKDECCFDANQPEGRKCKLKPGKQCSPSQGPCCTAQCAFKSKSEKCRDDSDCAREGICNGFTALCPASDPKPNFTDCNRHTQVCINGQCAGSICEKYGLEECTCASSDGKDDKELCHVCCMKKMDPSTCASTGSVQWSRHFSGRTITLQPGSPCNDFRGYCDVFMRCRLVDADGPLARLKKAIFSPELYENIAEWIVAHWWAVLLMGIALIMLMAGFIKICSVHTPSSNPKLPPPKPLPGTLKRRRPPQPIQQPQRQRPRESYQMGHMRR
Active calls of the source: *. Sampled rows, rich in hits. Any-hit rate of the full collection: about 4.7%.

COc1ccccc1CNCc1cc(Br)ccc1OC was read as ADAM17 inh 0, SKN-1 block 4, MPTP block 0, MT1-MMP act inh -2, NR3A LBD binder -1 and ADAM10 inh 14.
`S=C(Nc1ccc(Br)cc1)N1CCCC1` gave ADAM17 inh 4, SKN-1 block -4, MPTP block -1, MT1-MMP act inh 1, NR3A LBD binder -3 and ADAM10 inh 7.
Cc1nc2ccc(NC(=O)c3ccco3)cc2s1 was read as ADAM17 inh 0, SKN-1 block -4, MPTP block 3, MT1-MMP act inh 3, NR3A LBD binder 16* and ADAM10 inh -1.
For CN(C)c1ccc(/C=N/NC(=O)CCc2c[nH]c3ccccc23)cc1 the results were ADAM17 inh -113, SKN-1 block 0, MPTP block 3, MT1-MMP act inh 0, NR3A LBD binder 16* and ADAM10 inh -293.
COC(=O)c1ccc(CSc2nc(N)cc(N)n2)cc1 was read as ADAM17 inh -1, SKN-1 block 14, MPTP block -1, MT1-MMP act inh 4, NR3A LBD binder -1 and ADAM10 inh 7.
Screening Oc1ccc(/C=C/c2nc(-c3ccccc3O)n(-c3ccccc3)n2)cc1 returned ADAM17 inh 7, SKN-1 block 25, MPTP block 12, MT1-MMP act inh 1, NR3A LBD binder 14* and ADAM10 inh 4.
Screening O=[N+]([O-])c1cccnc1NCCNc1ncc(C(F)(F)F)cc1Cl returned ADAM17 inh 6, SKN-1 block 13, MPTP block 0, MT1-MMP act inh 2, NR3A LBD binder -12 and ADAM10 inh 2.
`Nc1nc(-c2ccc(-c3ccccc3)cc2)cs1` gave ADAM17 inh -40, SKN-1 block 66*, MPTP block 1, MT1-MMP act inh -3, NR3A LBD binder 4 and ADAM10 inh -122.
For C=Cc1cccc(NC(=O)c2ccc(NC(=O)c3ccco3)cc2)c1 the results were ADAM17 inh 1, SKN-1 block 8, MPTP block -1, MT1-MMP act inh 1, NR3A LBD binder 31* and ADAM10 inh 15.
Screening Cc1ccc(C(=O)Nc2cccnc2)cc1C returned ADAM17 inh -1, SKN-1 block 8, MPTP block 1, MT1-MMP act inh 0 and ADAM10 inh -3.
Screening COc1cccc(NC(=O)c2ccc(-c3ccccc3[N+](=O)[O-])o2)c1 returned ADAM17 inh 3, SKN-1 block -6, MPTP block -5, MT1-MMP act inh 3, NR3A LBD binder 28* and ADAM10 inh 6.
Cc1c(C(=O)Nc2ccc(F)c(F)c2)oc2ccc(S(=O)(=O)N3CCCCC3)cc12 was read as ADAM17 inh -1, SKN-1 block 10, MPTP block 26, MT1-MMP act inh -3, NR3A LBD binder 31* and ADAM10 inh -13.
Screening N#C/C(=C\c1ccc(F)cc1)c1nc(-c2ccco2)cs1 returned ADAM17 inh 4, SKN-1 block 60*, MPTP block 3, MT1-MMP act inh 3, NR3A LBD binder 24* and ADAM10 inh 3.
Screening CC(C)=CCc1c(O)ccc(C2COc3c(CC=C(C)C)c(O)cc(O)c3C2=O)c1O (centres undefined) returned ADAM17 inh 5, SKN-1 block -9, MPTP block 3, MT1-MMP act inh 2, NR3A LBD binder 11* and ADAM10 inh -2.
Screening O=C(Cc1nnc(NC(=O)Nc2ccc(Cl)cc2)s1)NCc1ccccc1 returned ADAM17 inh -2, SKN-1 block 3, MPTP block -1, MT1-MMP act inh -2, NR3A LBD binder 16* and ADAM10 inh -3.
`CC(=O)Nc1cccc(Nc2nc(-c3ccccc3)nc3ccccc23)c1` gave ADAM17 inh -14, SKN-1 block -2, MPTP block 0, MT1-MMP act inh -1, NR3A LBD binder 5 and ADAM10 inh -45.
`COc1cc(OC)c(C(=O)OCCCOC(=O)c2cc(OC)c(OC)cc2OC)cc1OC` gave ADAM17 inh 0, SKN-1 block 12, MPTP block -2, MT1-MMP act inh 1, NR3A LBD binder 1 and ADAM10 inh -1.
`COc1ccc(-c2nc(SCC(=O)Nc3c(F)cccc3F)n[nH]2)cc1` gave ADAM17 inh 0, SKN-1 block 6, MPTP block 1, MT1-MMP act inh -3, NR3A LBD binder -6 and ADAM10 inh -17.
Screening CC1CCN(Cc2nnnn2CCCC(=O)NC(c2ccccn2)C(F)(F)F)CC1 (centres undefined) returned ADAM17 inh -5, SKN-1 block 2, MPTP block -2, MT1-MMP act inh 0, NR3A LBD binder 12* and ADAM10 inh -7.
C[C@H]1COc2c3ccc(I)cc3nn21 was read as ADAM17 inh -3 and ADAM10 inh -7.
For COc1ccc2cc(CCNC(=O)c3cc4ccccc4o3)c(=O)[nH]c2c1 the results were ADAM17 inh -4, SKN-1 block 3, MPTP block -2, MT1-MMP act inh 0, NR3A LBD binder 21* and ADAM10 inh -21.
`N#Cc1cc(-c2ccccc2)nc(N2CCNCC2)n1` gave ADAM17 inh -10, SKN-1 block -3, MPTP block -1, MT1-MMP act inh -9, NR3A LBD binder 11* and ADAM10 inh -27.
O=C(O)c1cc(-c2ccc(N3CCOCC3)cc2)nn1-c1ccc(F)cc1F was read as ADAM17 inh 0, SKN-1 block -1, MPTP block 1, MT1-MMP act inh 2, NR3A LBD binder 0 and ADAM10 inh -1.
Screening COc1cc(Cn2c3ccc(NC(=O)CC(C)(C)C)cc3c(=O)n2C)ccc1F returned ADAM17 inh -404, SKN-1 block 6, MPTP block -1, MT1-MMP act inh 0 and ADAM10 inh inactive.
Screening CCCCC1C(=O)NN(c2ccccc2)C1=O (centres undefined) returned ADAM17 inh -5, SKN-1 block -3, MPTP block 0, MT1-MMP act inh 1, NR3A LBD binder 0 and ADAM10 inh -11.
Screening CCOC(=O)C(=CNc1ccc(S(N)(=O)=O)cc1)C(=O)OCC returned ADAM17 inh -1, SKN-1 block 3, MPTP block 3, MT1-MMP act inh 2, NR3A LBD binder -2 and ADAM10 inh -1.

Assay outcomes as filed in PubChem BioAssay.
